According to ChEMBL document CHEMBL3627623, “Catecholic amides as potential selective phosphodiesterase 4D inhibitors: Design, synthesis, pharmacological evaluation and structure-activity relationships” (Bioorg Med Chem, 2015):

Columns and labels:
[1] = target: 3',5'-cyclic-AMP phosphodiesterase 4B (Homo sapiens, UniProt Q07343); assay: Inhibition of human full-length PDE4B1 using AM-Cyclic-3',5'-AMP after 60 mins by fluorescence polarization assay
[2] = organism: Homo sapiens; assay: Selectivity ratio of IC50 for human full-length PDE4B1 to IC50 for human full-length PDE4D7
[3] = target: Phosphodiesterase 4 (Homo sapiens, UniProt P27815+Q08499+Q07343+Q08493); assay: Inhibition of core catalytic domains of human PDE4 using AM-Cyclic-3',5'-AMP after 60 mins by fluorescence polarization assay; assay type: protein assay
[4] = target: 3',5'-cyclic-AMP phosphodiesterase 4D (Homo sapiens, UniProt Q08499); assay: Inhibition of human full-length PDE4D7 using AM-Cyclic-3',5'-AMP after 60 mins by fluorescence polarization assay
[5] = organism: Homo sapiens; assay: Selectivity ratio of IC50 for PDE4B (unknown origin) to IC50 for PDE4D (unknown origin)
[6] = organism: Homo sapiens; assay: Selectivity ratio of IC50 for PDE4B2 (unknown origin) to IC50 for PDE4D4 (unknown origin)
[7] = organism: Homo sapiens; assay: Selectivity ratio of IC50 for PDE4B1 (unknown origin) to IC50 for PDE4D7 (unknown origin)
[8] = organism: Homo sapiens; assay: Selectivity ratio of IC50 for PDE4B2 (unknown origin) to IC50 for PDE4D3 (unknown origin)
[9] = target: cGMP-dependent 3',5'-cyclic phosphodiesterase (Homo sapiens) (UniProt O00408); conditions: 10 uM
[10] = target: cAMP and cAMP-inhibited cGMP 3',5'-cyclic phosphodiesterase 10A (Homo sapiens) (UniProt Q9Y233); assay: Inhibition of human PDE10A2 using AM-Cyclic-3',5'-AMP at 10 uM after 60 mins by fluorescence polarization assay
In short: (§1)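 Recombinant human PDE isoforms in 40 mM MOPS pH 7.5, 0.5 mM EDTA, 15 mM MgCl2, 0.15 mg/mL BSA, 1 mM DTT, 0.05% Proclin 200. […] Final DMSO 1%; 60 min at 25 °C. Binding agent was added, then 1 h more. Fluorescence polarization read at ex 360/em 480 nm. IC50 or single-concentration % inhibition; mean of two experiments.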

[11] = target: High affinity cAMP-specific and IBMX-insensitive 3',5'-cyclic phosphodiesterase 8A (Homo sapiens) (UniProt O60658); assay: Inhibition of human PDE8A1 using AM-Cyclic-3',5'-AMP at 10 uM after 60 mins by fluorescence polarization assay; in short: as §1
[12] = target: cGMP-inhibited 3',5'-cyclic phosphodiesterase 3B (Homo sapiens) (UniProt Q13370); conditions: 10 uM
[13] = target: Dual 3',5'-cyclic-AMP and -GMP phosphodiesterase 11A (Homo sapiens) (UniProt Q9HCR9); conditions: 10 uM
[14] = target: cGMP-specific 3',5'-cyclic phosphodiesterase (Homo sapiens) (UniProt O76074); assay: Inhibition of human PDE5A using AM-Cyclic-3',5'-AMP at 10 uM after 60 mins by fluorescence polarization assay; in short: as §1
[15] = target: Dual specificity calcium/calmodulin-dependent 3',5'-cyclic nucleotide phosphodiesterase 1A (Homo sapiens) (UniProt P54750); assay: Inhibition of human PDE1A using AM-Cyclic-3',5'-AMP at 10 uM after 60 mins by fluorescence polarization assay; in short: as §1
[16] = target: High affinity 3',5'-cyclic-AMP phosphodiesterase 7A (Homo sapiens) (UniProt Q13946); conditions: 10 uM
[17] = target: High affinity cGMP-specific 3',5'-cyclic phosphodiesterase 9A (Homo sapiens) (UniProt O76083); assay: Inhibition of human PDE9A2 using AM-Cyclic-3',5'-AMP at 10 uM after 60 mins by fluorescence polarization assay; in short: as §1
High affinity cGMP-specific 3',5'-cyclic phosphodiesterase 9A (Homo sapiens), sequence (O76083 whole entry): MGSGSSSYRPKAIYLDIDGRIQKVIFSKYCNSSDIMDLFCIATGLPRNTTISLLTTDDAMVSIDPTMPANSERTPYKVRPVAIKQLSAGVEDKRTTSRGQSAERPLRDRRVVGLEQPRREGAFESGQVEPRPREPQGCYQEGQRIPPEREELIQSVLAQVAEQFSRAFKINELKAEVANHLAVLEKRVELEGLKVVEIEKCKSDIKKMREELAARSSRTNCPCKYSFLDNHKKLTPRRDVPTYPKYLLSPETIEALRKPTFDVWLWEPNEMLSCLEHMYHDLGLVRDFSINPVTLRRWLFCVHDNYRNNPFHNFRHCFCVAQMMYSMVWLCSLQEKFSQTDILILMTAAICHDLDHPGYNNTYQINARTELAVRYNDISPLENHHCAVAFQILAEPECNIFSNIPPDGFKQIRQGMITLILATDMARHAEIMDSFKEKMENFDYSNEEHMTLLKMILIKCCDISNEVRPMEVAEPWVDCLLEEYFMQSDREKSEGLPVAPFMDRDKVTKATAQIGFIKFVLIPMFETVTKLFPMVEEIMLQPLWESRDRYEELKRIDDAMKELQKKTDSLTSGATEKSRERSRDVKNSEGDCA

3',5'-cyclic-AMP phosphodiesterase 4B, sequence (Q07343 whole entry): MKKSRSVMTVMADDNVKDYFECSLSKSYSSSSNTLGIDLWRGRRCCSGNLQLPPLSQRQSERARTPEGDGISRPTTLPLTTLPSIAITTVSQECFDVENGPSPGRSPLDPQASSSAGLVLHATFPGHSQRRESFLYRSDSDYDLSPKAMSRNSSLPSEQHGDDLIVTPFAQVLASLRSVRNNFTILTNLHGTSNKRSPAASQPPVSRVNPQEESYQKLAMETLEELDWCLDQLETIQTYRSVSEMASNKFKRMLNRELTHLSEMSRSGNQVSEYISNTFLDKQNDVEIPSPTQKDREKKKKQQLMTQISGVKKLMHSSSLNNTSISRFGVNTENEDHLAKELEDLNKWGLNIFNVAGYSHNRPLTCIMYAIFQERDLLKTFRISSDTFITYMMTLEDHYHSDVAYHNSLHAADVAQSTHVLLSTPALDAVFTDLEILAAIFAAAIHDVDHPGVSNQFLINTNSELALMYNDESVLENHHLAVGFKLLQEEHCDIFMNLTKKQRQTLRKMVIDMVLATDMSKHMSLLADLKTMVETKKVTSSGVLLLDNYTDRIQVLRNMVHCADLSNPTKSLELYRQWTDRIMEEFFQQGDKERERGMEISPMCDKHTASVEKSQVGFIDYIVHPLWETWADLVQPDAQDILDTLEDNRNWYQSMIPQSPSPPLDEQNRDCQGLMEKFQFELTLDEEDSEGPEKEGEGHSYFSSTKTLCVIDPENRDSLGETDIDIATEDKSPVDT
3',5'-cyclic-AMP phosphodiesterase 4D, sequence (Q08499 whole entry): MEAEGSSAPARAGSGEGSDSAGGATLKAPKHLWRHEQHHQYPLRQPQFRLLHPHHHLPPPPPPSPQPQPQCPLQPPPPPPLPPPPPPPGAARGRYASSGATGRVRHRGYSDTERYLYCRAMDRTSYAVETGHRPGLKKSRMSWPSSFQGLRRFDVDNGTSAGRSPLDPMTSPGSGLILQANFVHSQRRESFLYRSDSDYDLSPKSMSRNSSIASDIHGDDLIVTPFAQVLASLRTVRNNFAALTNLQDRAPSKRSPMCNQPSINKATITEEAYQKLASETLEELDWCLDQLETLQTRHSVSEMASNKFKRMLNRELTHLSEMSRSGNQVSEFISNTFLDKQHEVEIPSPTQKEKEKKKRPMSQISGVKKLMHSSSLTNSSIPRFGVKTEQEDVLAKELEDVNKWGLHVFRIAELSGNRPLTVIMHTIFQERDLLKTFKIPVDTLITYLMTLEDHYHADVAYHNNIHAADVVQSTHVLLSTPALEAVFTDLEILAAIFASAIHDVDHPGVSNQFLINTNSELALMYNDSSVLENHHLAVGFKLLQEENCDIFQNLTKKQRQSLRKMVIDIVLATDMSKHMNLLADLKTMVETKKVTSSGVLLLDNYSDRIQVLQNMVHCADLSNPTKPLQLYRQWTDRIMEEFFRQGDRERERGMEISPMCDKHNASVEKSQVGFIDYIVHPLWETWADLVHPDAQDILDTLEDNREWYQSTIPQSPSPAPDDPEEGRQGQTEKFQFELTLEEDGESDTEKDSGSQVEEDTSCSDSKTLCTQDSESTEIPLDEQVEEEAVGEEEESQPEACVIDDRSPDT
cGMP-dependent 3',5'-cyclic phosphodiesterase (Homo sapiens), sequence (O00408 whole entry): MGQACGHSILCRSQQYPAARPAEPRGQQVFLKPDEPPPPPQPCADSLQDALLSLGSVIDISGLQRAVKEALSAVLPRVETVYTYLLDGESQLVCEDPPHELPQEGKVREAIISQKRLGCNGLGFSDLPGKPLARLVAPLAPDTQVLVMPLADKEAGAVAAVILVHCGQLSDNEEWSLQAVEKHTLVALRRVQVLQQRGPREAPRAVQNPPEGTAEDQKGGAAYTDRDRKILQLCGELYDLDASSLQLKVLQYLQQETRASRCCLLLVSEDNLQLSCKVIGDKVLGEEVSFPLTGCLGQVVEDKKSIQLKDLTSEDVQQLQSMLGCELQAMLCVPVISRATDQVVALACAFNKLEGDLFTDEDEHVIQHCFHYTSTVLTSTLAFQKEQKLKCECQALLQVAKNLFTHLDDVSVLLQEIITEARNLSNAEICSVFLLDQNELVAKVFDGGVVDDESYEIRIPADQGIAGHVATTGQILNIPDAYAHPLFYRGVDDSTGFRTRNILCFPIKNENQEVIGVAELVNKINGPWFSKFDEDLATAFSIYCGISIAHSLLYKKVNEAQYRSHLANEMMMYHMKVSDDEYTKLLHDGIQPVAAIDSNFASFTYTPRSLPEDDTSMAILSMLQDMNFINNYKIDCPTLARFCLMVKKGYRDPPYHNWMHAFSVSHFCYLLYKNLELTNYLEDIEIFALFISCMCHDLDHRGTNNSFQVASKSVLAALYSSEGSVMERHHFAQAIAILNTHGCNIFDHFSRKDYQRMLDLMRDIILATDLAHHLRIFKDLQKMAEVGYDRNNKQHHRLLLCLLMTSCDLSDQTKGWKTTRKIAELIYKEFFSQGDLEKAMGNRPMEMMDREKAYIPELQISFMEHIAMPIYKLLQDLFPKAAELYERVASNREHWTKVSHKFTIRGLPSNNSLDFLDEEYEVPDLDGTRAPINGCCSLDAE
High affinity 3',5'-cyclic-AMP phosphodiesterase 7A (Homo sapiens), sequence (Q13946 whole entry): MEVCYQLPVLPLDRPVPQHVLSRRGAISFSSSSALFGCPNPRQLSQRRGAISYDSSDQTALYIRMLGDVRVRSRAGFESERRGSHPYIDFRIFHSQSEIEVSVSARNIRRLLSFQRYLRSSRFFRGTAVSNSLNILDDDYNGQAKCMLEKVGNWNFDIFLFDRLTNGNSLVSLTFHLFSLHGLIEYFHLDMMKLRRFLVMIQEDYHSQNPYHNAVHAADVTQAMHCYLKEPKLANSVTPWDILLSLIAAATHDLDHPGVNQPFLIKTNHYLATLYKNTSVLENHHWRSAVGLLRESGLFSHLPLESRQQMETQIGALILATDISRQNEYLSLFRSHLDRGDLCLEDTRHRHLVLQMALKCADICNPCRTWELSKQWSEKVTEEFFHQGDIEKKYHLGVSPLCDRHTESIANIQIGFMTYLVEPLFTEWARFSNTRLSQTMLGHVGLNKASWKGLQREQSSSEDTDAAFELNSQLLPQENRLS
cGMP-inhibited 3',5'-cyclic phosphodiesterase 3B (Homo sapiens), sequence (Q13370 whole entry, looked up): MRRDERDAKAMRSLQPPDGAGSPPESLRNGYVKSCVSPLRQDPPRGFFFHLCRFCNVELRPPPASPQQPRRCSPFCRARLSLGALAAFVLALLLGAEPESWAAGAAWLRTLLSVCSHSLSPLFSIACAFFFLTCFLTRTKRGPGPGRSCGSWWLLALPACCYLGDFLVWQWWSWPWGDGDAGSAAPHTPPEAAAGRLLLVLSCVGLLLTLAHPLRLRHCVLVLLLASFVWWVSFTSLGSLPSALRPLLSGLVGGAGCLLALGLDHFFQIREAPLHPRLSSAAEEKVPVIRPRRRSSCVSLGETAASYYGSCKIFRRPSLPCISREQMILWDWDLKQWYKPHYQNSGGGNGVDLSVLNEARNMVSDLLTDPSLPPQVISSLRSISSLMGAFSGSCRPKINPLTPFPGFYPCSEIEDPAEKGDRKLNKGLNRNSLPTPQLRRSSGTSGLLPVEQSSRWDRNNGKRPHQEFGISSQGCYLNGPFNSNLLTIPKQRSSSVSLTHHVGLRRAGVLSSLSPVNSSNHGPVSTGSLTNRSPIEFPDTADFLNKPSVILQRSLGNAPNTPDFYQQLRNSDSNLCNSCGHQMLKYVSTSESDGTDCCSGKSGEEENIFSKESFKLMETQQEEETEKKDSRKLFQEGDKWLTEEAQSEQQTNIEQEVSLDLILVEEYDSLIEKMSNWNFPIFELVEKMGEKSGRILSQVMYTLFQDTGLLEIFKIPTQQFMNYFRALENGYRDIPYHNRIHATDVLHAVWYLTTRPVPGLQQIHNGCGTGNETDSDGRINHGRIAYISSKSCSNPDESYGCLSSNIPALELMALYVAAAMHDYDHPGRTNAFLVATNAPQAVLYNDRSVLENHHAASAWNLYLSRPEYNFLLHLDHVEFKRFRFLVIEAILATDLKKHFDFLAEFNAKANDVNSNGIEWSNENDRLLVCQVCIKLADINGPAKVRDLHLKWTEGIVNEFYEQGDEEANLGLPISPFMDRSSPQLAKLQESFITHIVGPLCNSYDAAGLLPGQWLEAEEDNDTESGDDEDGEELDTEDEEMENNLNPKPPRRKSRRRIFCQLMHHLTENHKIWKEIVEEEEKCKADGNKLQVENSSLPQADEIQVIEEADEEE

SMILES: COc1ccc(CNC(=O)c2ccc(OC(F)F)c(OCC3CC3)c2)cc1
- IC50 [1]: 301 nM
- Ratio IC50 [2]: 2.8
- IC50 [3]: 410 nM
- IC50 [4]: 108 nM

SMILES: O=C(NCc1ccccc1)c1ccc(OC(F)F)c(OCC2CC2)c1
- IC50 [3]: 2100 nM

SMILES: COc1ccccc1OCCNC(=O)c1ccc(OC)c(OC2CCCC2)c1
- IC50 [3]: 18300 nM

SMILES: COc1ccc(CNC(=O)c2ccc(OC)c(OC3CCCC3)c2)cc1
- IC50 [1]: 1030 nM
- Ratio IC50 [2]: 3.6
- IC50 [3]: 960 nM
- IC50 [4]: 284 nM

SMILES: COc1ccc(CNC(=O)c2ccc(OC)c(OCC3CC3)c2)cc1OC
- IC50 [3]: > 100000 nM

SMILES: COc1ccc(CNC(=O)c2ccc(OC(F)F)c(OCC3CC3)c2)cc1OC
- IC50 [3]: > 100000 nM

SMILES: COc1ccc([C@H](C)NC(=O)c2cccnc2Oc2ccc(F)cc2)cc1
- Ratio IC50 [5]: 142

SMILES: COc1ccccc1OCCNc1ccc(=O)n(Cc2ccc(OC)c(-c3cccc(Cl)c3)c2)n1
- Ratio IC50 [6]: 13

SMILES: O=C(NCc1ccccc1)c1ccc(OC(F)F)c(OC2CCCC2)c1
- IC50 [3]: 2200 nM

SMILES: COc1ccccc1OCCNC(=O)c1ccc(OC(F)F)c(OCC2CC2)c1
- IC50 [3]: 6900 nM

SMILES: COc1ccc(Cc2ccc(NC(N)=O)cc2)cc1-c1cccc(Cl)c1
- Ratio IC50 [7]: 54

SMILES: COc1ccc(CNC(=O)c2ccc(OC)c(OC3CCCC3)c2)cc1OC
- IC50 [3]: > 100000 nM

SMILES: COc1ccc(CNC(=O)c2ccc(OC)c(OCC3CC3)c2)cc1
- IC50 [1]: 1090 nM
- Ratio IC50 [2]: 3.2
- IC50 [3]: 910 nM
- IC50 [4]: 342 nM

SMILES: COc1ccccc1OCCNC(=O)c1ccc(OC(F)F)c(OC2CCCC2)c1
- IC50 [3]: 12400 nM

SMILES: COc1ccc(/C=N/OCC(O)CNN2CC(C)OC(C)C2)cc1OC1CCCC1 (stereo not drawn)
- Ratio IC50 [8]: 85

SMILES: COc1ccc(CNC(=O)c2ccc(OC(F)F)c(OC3CCCC3)c2)cc1
- IC50 [1]: 976 nM
- inhibition [9]: 2%
- inhibition [10]: 1%
- inhibition [11]: 10%
- IC50 [3]: 1100 nM
- inhibition [12]: 2%
- IC50 [4]: 94 nM
- inhibition [13]: 2%
- inhibition [14]: 16%
- inhibition [15]: 11%
- inhibition [16]: 3%
- inhibition [17]: 6%

SMILES: COc1ccc(CNC(=O)c2ccc(OC(F)F)c(OC3CCCC3)c2)cc1OC
- IC50 [3]: > 100000 nM

SMILES: COc1ccccc1OCCNC(=O)c1ccc(OC)c(OCC2CC2)c1
- IC50 [3]: 11100 nM
